Assay results pooled from the literature.
Lines come from different studies, so protocols differ.
Target: Serine/threonine-protein kinase WNK1 (WNK1, Homo sapiens, UniProt Q9H4A3)

With `Cc1nc(N2CC[C@@H](O)C2)ncc1-c1cc(C(F)(F)F)cc2[nH]ncc12` the remaining binding was 71% (binding, competition with immobilised ligand; 1 µM).
The remaining binding of `FC(F)(F)Oc1cccc(-c2cnc3ccc(-c4ccncc4)nn23)c1` is reported as 79% (binding, competition with immobilised ligand; 5 µM).
`Cc1nccc(COC(=O)N2C[C@@H]3[C@@H](CNC(=O)c4ccc5[nH]nnc5c4)[C@@H]3C2)n1` gave a remaining binding of 86% (cell-free assay, competition with immobilised ligand; 1 µM).
With `CNC(=O)[C@@H]1CC[C@@H](n2c(-c3ccc4cnccc4c3)nc3ccc(C(=O)NCc4cccc(C(N)=O)c4)cc32)C1` the remaining binding was 100% (binding, competition with immobilised ligand; 1 µM).
The remaining binding of `F[C@@H]1CCN(c2nccc(-c3cnn4ncccc34)n2)C1` is reported as 100% (binding; 1 µM).
For `O=C(c1ccc(Nc2ncc(Cl)c(-c3ccc(Cl)s3)n2)cc1)N1CCC(N2CCCC2)CC1`, the remaining binding was 95% (binding, competition with immobilised ligand; 1 µM).
With `c1cnn2ncc(-c3ccnc(N4CCC45COC5)n3)c2c1` the remaining binding was 100% (binding; 1 µM).
`CCN1CCN(Cc2ccc(C(=O)Nc3ccc(C)c(Oc4ccc5c(c4)CC(=O)N5)c3)cc2C(F)(F)F)CC1` has a remaining binding of 100% (binding, competition with immobilised ligand; 1 µM).
With `O=C(NCC1CCOCC1)c1n[nH]cc1NC(=O)c1c(F)cccc1F` the remaining binding was 100% (binding, competition with immobilised ligand; 1 µM).
For `N[C@H]1CCN(c2nccc(-c3cnn4ncccc34)n2)C1`, the remaining binding was 8.4% (binding; 1 µM).
For `COc1cnc(Nc2cccc(S(N)(=O)=O)c2)nc1N1CCN(c2ccccc2)C(=O)C1`, the remaining binding was 0% (binding, competition with immobilised ligand; 1 µM).
`NS(=O)(=O)c1cc(NC(=O)C2(c3ccccc3Cl)CC2)ccc1Oc1cccc(Cl)c1` has a remaining binding of 88% (cell-free assay, competition with immobilised ligand; 1 µM).
`Cc1cnn2ncc(-c3ccnc(N(C)C)n3)c2c1` gave a remaining binding of 94% (binding; 1 µM).
For `Nc1ncc2c(n1)-c1c([nH]c3ccc(C#CC4CC4)cc13)CCCC2`, the remaining binding was 97% (binding, competition with immobilised ligand; 1 µM).
The remaining binding of `O=C(O)[C@H]1[C@H](Cn2nnc3ccccc3c2=O)CC[C@@H]1C(=O)c1ccc(OCCC2CCOCC2)cc1` is reported as 100% (cell-free assay, competition with immobilised ligand; 1 µM).
For `CN(CCCC(F)(F)F)c1nccc(-c2cnn3ncccc23)n1`, the remaining binding was 100% (binding; 1 µM).
`Cc1cnc(Nc2ccc(C(=O)N3CCC(N4CCCC4)CC3)cc2)nc1-c1cc2ccccc2s1` gave a remaining binding of 90% (binding, competition with immobilised ligand; 1 µM).
`Cc1cc(-n2nc(Cc3cc(F)cc(C(F)(F)F)c3)nc2C)ccc1C(N)=O` gave a remaining binding of 100% (cell-free assay, competition with immobilised ligand; 1 µM).
